This is an account of results in ChEMBL document CHEMBL4371095, “Triazole-Based Inhibitors of the Wnt/β-Catenin Signaling Pathway Improve Glucose and Lipid Metabolisms in Diet-Induced Obese Mice” (J Med Chem, 2019).

The target in series [1] is Axin-1 (Homo sapiens) (UniProt O15169). Description: Stabilization of Axin1 in human HuH7 cells assessed as decrease in lipid accumulation at 5 uM after 36 hrs by nile red staining based fluorescence microscopic method. The series is classed as cell-based. The gist of the method: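 Huh7 cells on collagen I-coated coverslips were treated with 5 μM compound for 36 h, then with 200 μM sodium oleate for a further 12–16 h. Cells were stained with 1 μM Nile red in HBSS for 10 min at 37 °C in the dark and imaged by fluorescence microscopy at 552/636 nm.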

The nature of series [2]: Inhibition of Wnt/beta-catenin signaling (unknown origin) expressed in HEK293 cells harboring siRNA after 24 hrs by luciferase reporter gene assay. The note with it: Homo sapiens, HEK293, 24 h. The series is classed as cell-based.
The next series is filed under the species Homo sapiens. The series can be described thus: Ratio of IC50 for Wnt/beta-catenin signaling (unknown origin) expressed in HEK293 cells harboring GSK3B siRNA to IC50 for Wnt/beta-catenin signaling (unknown origin) expressed in HEK293 cells harboring siRNA. The series is classed as cell-based.
Series [3] is described as follows: Toxicity in high fat diet fed C57BL/6J mouse assessed as serum creatinine level at 40 mg/kg, ip administered every 2 days for 11 weeks by Jaffe's reaction analysis (reference value: 0.3 +/- 0.02 mg/dl). The note with it: in vivo. The series is classed as organism-based.
The species entered for series [4] is Mus musculus. The series can be described thus: Inhibition of Wnt/beta-catenin/Axin signaling in mouse hepatocytes assessed as decrease in PEPCK mRNA level at 5 uM by qPCR analysis. The series is classed as cell-based. The gist of the method:
(§1)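 Normal mouse hepatocytes were treated with 5 μM compound, and lipogenic and gluconeogenic gene mRNA was measured by qPCR; mean ± S.D. of triplicates.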
(In general: Real-time PCR tracks product formation cycle by cycle.)

For series [5], the system named is Mus musculus. The series can be described thus: Effect on body weight gain in normal chow diet fed C57BL/6J mouse at 40 mg/kg, ip administered every 2 days for 11 weeks. The series is classed as ADME, organism-based. As to conditions: in vivo. The gist of the method:
(§2)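 Male mice, 8 weeks old, kept on normal chow throughout and dosed i.p. every 2 days in corn oil vehicle for 11 weeks. Body weight gain, liver/body weight ratio, and liver mRNA of the indicated genes were measured at sacrifice; mean ± SEM, n = 5 per group where stated.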

Series [6] deals with Mus musculus. Description: Decrease in hepatic CycD1 mRNA level in high fat diet fed C57BL/6J mouse at 40 mg/kg, ip administered every 2 days for 11 weeks by qPCR analysis. The series is classed as functional, organism-based. The gist of the method:
(§3)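 Male mice, 8 weeks old, fed a 45% kcal fat diet for 6 weeks, then dosed i.p. every 2 days in corn oil vehicle for 11 weeks. Liver mRNA of the indicated genes was quantified at sacrifice; mean ± SEM, n = 5 per group.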

The subject of series [7] is Mus musculus. Description: Effect on hepatic FGF21 mRNA level in normal chow diet fed C57BL/6J mouse at 40 mg/kg, ip administered every 2 days for 11 weeks by qPCR analysis. The series is classed as ADME, organism-based. As to conditions: in vivo. The gist of the method: as §2
Series [8] concerns HEK293. Description: Inhibition of Wnt/beta-catenin/Axin signaling (unknown origin) expressed in HEK293 cells assessed as increase in Axin binding to beta-catenin after 12 hrs by immunoprecipitation method. The note with it: Homo sapiens. The series is classed as cell-based.
Series [9] is filed under the species Mus musculus. The series can be described thus: Inhibition of Wnt/beta-catenin/Axin signaling in mouse hepatocytes assessed as decrease in FASN mRNA level at 5 uM by qPCR analysis. The series is classed as cell-based. Summed up: as §1
The test system of series [10] is HEK293. The series can be described thus: Inhibition of Wnt/beta-catenin signaling (unknown origin) expressed in CK1alpha knock down HEK293 cells harboring TCF/LEF-responsive luciferase assessed as luminescence at 20 nM measured after 24 hrs by luciferase reporter gene assay relative to control. The series is classed as cell-based. Also on record: scale not given: the % may be the effect or the level left. The note with it: Homo sapiens. Summed up: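 HEK293 cells were transfected with siRNA against GSK3β, Axin or CK1α using RNAiMAX for 36 h. Cells were then treated with or without compound at 20 nM for 24 h, and TCF/LEF luciferase reporter activity was read.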

Series [11] deals with Mus musculus. The series can be described thus: Effect on hepatic CycD1 mRNA level in normal chow diet fed C57BL/6J mouse at 40 mg/kg, ip administered every 2 days for 11 weeks by qPCR analysis. The series is classed as ADME, organism-based. As to conditions: in vivo. Summed up:
as §2

Series [12] deals with Mus musculus. Description: Effect on hepatic PEPCK mRNA level in normal chow diet fed C57BL/6J mouse at 40 mg/kg, ip administered every 2 days for 11 weeks by qPCR analysis. The series is classed as ADME, organism-based. As to conditions: in vivo. Summed up:
as §2

In series [13] the test system is HEK293. Description: Inhibition of 25 to 50 mM LiCl activated Wnt/beta-catenin signaling (unknown origin) expressed in HEK293 cells harboring TCF/LEF-responsive luciferase at 0.1 uM preincubated with cells followed by LiCl addition and measured after 24 hrs by luciferase reporter gene assay. The series is classed as cell-based. The note with it: Homo sapiens.
Series [14] can be described thus: Toxicity in high fat diet fed C57BL/6J mouse assessed as serum triglyceride level at 40 mg/kg, ip administered every 2 days for 11 weeks (reference value: 93.5 +/- 12.1 mg/dl). The series is classed as organism-based. As to conditions: in vivo.
The test system of series [15] is Mus musculus. Description: Effect on hepatic SREBP1 mRNA level in normal chow diet fed C57BL/6J mouse at 40 mg/kg, ip administered every 2 days for 11 weeks by qPCR analysis. The series is classed as ADME, organism-based. The note with it: in vivo. The gist of the method: as §2
A short description of series [16]: Toxicity in normal chow diet fed C57BL/6J mouse assessed as serum triglyceride level at 40 mg/kg, ip administered every 2 days for 11 weeks (reference value: 69 +/- 2.5 mg/dl). The series is classed as organism-based. As to conditions: in vivo.
Series [17] concerns Mus musculus. The series can be described thus: Decrease in hepatic ACC1 mRNA level in high fat diet fed C57BL/6J mouse at 40 mg/kg, ip administered every 2 days for 11 weeks by qPCR analysis. The series is classed as functional, organism-based. The gist of the method:
as §3

In series [18] the test system is Mus musculus. The series can be described thus: Effect on hepatic GCK mRNA level in normal chow diet fed C57BL/6J mouse at 40 mg/kg, ip administered every 2 days for 11 weeks by qPCR analysis. The series is classed as ADME, organism-based. As to conditions: in vivo. The gist of the method: as §2
For series [19], the system named is HEK293. Description: Inhibition of Wnt (unknown origin)/FLAG-tagged human beta-catenin signaling expressed in HEK293 cells harboring TCF/LEF-responsive luciferase at 100 nM measured after 24 hrs by luciferase reporter gene assay. The series is classed as cell-based. Summed up: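 HEK293 cells were transfected for 16 h with TOPFlash or FOPFlash, Renilla, and pcDNA3 wild-type or S33Y β-catenin. Compound was then added for a further 24 h. Firefly/Renilla dual-luciferase ratio was the read-out.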
For orientation: A reporter such as luciferase makes a cellular process visible.

Series [20] deals with HEK293. The series can be described thus: Inhibition of Wnt3a activated Wnt/beta-catenin/Axin signaling (unknown origin) expressed in HEK293 cells assessed as degradation of beta-catenin by measuring decrease in beta-catenin protein expression at 1 to 10 uM after 2 hrs by Western blot method. The series is classed as cell-based. The note with it: Homo sapiens. Summed up:
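HEK293 cells stimulated with WNT3a were treated with compound for 2 h. Cells were lysed in 10 mM HEPES, 100 μM EDTA, 10 mM KCl, 0.5% NP40, protein was quantified by BCA, and β-catenin and Axin1 were resolved on 10% SDS-PAGE and immunoblotted.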
On the technique in general: A western blot detects proteins with antibodies after separation by electrophoresis.

Series [21] concerns the target Axin-1 (Homo sapiens) (UniProt O15169). Description: Stabilization of Axin1 protein in HEK293 cells assessed as increase in cytoplasmic punctas at 1 uM after 14 hrs by DAPI staining based confocal microscopic method. The series is classed as cell-based. The gist of the method: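 HEK293 cells on poly-D-lysine slides were treated with 1 μM compound for 14 h. Cells were fixed in 10% formalin for 20 min, permeabilized with methanol, blocked with 5% BSA, stained overnight for Axin1 with secondary antibody for 2 h, counterstained with DAPI, and imaged by confocal microscopy.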

For series [22], the system named is HEK293. The series can be described thus: Inhibition of Wnt/beta-catenin/Axin signaling (unknown origin) expressed in HEK293 cells assessed as decrease in Axin2 mRNA level after 48 hrs by qPCR analysis. The series is classed as cell-based. As to conditions: Homo sapiens. The gist of the method: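 HEK293 cells were treated with compound for 48 h, harvested in TRIzol, and Wnt target gene mRNA was quantified by qPCR.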

For series [23], the system named is Mus musculus. The series can be described thus: Effect on hepatic FASN mRNA level in normal chow diet fed C57BL/6J mouse at 40 mg/kg, ip administered every 2 days for 11 weeks by qPCR analysis. The series is classed as ADME, organism-based. The note with it: in vivo. The gist of the method:
as §2

Molecules are shown by their SMILES. The source made the active and inactive calls. The rule behind the calls is not given here.

Axin-1 (Homo sapiens), sequence (O15169 whole entry): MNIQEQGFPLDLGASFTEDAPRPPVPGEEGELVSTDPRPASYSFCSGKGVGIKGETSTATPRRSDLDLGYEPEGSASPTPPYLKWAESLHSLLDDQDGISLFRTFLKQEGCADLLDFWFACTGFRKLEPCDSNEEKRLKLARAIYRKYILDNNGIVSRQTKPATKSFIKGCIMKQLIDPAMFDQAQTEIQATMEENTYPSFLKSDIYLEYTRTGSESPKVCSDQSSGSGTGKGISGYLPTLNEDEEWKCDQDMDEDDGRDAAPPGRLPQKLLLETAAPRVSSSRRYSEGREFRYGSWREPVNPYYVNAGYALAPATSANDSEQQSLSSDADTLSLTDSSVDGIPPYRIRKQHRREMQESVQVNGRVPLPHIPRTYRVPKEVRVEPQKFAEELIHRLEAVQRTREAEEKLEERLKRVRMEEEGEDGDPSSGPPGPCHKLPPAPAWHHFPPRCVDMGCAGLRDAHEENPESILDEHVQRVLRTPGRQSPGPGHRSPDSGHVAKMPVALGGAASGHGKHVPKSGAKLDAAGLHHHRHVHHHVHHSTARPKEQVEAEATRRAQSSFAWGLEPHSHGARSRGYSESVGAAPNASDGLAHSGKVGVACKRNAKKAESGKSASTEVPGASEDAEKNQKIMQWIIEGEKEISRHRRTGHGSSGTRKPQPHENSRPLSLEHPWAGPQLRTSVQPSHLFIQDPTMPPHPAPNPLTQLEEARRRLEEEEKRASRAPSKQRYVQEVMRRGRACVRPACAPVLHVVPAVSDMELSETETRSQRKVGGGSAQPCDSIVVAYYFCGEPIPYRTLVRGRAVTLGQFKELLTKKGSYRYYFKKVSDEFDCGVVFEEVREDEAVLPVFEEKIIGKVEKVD

As to `Cc1ccccc1-n1nnc(C(=O)Nc2ccc3ccccc3n2)c1C`, the outcome on Axin-1 (Homo sapiens) [1], in the series on Mus musculus [6], in the series with Mus musculus [17] and at Axin-1 (Homo sapiens) [21] was Active. Moreover, 20 nM corresponded to half-maximal inhibition in [2] (IC50). In addition, the Ratio IC50 in the series filed under Homo sapiens was 1.7. Moreover, the Activity is 0.2 mg/dL in series [3]; “Non-Toxic” in the series with Mus musculus [5]; “Non-Toxic” with Mus musculus [7]; 52% in the series on HEK293 [10]; “Non-Toxic” in the series on Mus musculus [11]; “Non-Toxic” with Mus musculus [12]. Moreover, the Activity was 85.3 mg/dL in [14]; “Non-Toxic” with Mus musculus [15]; 55 mg/dL in series [16]; “Non-Toxic” in the series with Mus musculus [18]; “Non-Toxic” with Mus musculus [23]. In addition, the inhibition result in the series filed under Mus musculus [4], in the series on HEK293 [8], in the series filed under Mus musculus [9], with HEK293 [13], in the series with HEK293 [19] and with HEK293 [20] was “Active” in each case. In the series with HEK293 [22], the inhibition entry is “Active”.
